Rows were chosen to be rich in hits. Some 2.5% of all compounds tested hit in one or more screens of this group.
NSD2 HMT inh: blocks human histone methyltransferase NSD2. O96028. NSD2 peptide methylation, AlphaScreen, 120 min. inhibition, % at 12.5 µM. 0.54% of 310,000 active
Target sequence (O96028 whole entry, looked up): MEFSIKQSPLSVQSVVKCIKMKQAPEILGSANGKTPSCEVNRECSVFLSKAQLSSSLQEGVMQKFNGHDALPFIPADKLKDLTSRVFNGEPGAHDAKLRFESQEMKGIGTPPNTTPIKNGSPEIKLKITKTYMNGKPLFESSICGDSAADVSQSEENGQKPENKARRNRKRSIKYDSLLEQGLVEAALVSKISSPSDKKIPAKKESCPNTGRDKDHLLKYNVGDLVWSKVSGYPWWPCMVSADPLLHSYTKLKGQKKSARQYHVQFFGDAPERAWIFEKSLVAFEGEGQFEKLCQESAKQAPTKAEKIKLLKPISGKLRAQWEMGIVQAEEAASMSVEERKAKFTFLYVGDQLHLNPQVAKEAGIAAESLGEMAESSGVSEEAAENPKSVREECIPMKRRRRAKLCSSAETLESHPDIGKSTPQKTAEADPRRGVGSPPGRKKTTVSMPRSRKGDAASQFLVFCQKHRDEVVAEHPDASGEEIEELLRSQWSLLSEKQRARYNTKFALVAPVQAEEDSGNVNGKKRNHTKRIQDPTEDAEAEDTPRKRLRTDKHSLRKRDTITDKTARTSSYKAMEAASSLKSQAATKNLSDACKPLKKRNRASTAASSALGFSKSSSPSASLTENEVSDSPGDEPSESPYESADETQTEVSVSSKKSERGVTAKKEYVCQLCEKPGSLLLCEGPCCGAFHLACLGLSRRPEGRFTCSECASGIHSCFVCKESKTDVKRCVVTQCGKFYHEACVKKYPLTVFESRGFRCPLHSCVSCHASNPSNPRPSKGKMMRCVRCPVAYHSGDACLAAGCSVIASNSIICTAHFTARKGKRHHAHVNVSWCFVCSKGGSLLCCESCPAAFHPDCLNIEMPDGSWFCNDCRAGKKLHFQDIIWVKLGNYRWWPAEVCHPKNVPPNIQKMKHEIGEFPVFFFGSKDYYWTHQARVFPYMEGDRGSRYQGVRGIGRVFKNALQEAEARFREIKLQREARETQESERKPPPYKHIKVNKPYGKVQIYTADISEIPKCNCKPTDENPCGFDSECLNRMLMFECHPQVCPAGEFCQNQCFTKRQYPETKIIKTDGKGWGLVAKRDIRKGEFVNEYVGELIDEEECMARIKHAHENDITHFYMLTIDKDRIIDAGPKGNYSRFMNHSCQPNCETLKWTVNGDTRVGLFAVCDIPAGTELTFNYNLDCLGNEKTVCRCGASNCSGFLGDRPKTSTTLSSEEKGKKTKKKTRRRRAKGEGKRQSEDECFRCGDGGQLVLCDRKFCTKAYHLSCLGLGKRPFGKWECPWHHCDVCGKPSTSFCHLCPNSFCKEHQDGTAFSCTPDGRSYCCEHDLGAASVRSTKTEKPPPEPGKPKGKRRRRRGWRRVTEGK
SR-BI DiI inh: mouse SR-BI HDL lipid transfer inhibition; ldlA[mSR-BI] CHO cells, DiI-HDL uptake fluorescence, 3 h; 0.96% of 320,000 active; Q61009; inhibition, % at 12.5 µM;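 active = mean replicate inhibition of at least 70% and a set share of replicates each scoring 70 or more; inconclusive = meets just one of the two criteria; inactive = fails both criteria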;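 note: 0% = median of neutral control wells and 100% = median of positive control wells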
SR-BI uptake up: SR-BI HDL lipid transfer activation | CHO ldlA[mSR-BI] cells, DiI-HDL uptake fluorescence, 3 h; 100 = double the neutral-control signal | activation, % at 12.5 µM | 0.096% of 320,000 active | AID 504775;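 active = mean replicate activation of at least 60% and every replicate at or above 60%; inconclusive = mean or all-replicate condition met, but not both; inactive = mean below 60% and not all replicates reaching 60%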;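 note: 0% = median plate neutral-control signal and 100% = twice that signal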
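Assay system: CHO ldlA[mSR-BI] cells, LDL receptor-null, SR-BI overexpressing; medium: Ham's F12 with 0.5% BSA, HEPES 25 mM, pH 7.4; also added: DiI-HDL 10 µg/mL; timing: 3 h uptake period with compound, 37 °C; signal: DiI fluorescence, bottom read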
dFosB activator: enhances mouse delta FosB homodimer DNA binding | purified delta FosB, TAMRA-CDK5 oligo fluorescence polarization; percent of positive-control signal above neutral wells | activation, % at 25 µM | AID 493131 | 0.99% of 340,000 active | P13346;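 active = mean activation above about 17%, with every replicate also reaching it, limit read from the data, passing the limit was not always enough; inconclusive = only one of the two conditions met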
CDK5 inh: blocks human CDK5/p35 kinase activity; Recombinant CDK5/p35, ADP-Glo luminescence, 60 min; Q00535+Q15078; 0.01% of 330,000 active; inhibition, % at 10 µM;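 active = highest replicate inhibition of at least 50% and at least 75% of replicates reaching 50%; inconclusive = only one of the two criteria met; inactive = both criteria failed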;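 note: plate controls were DMSO neutral control for no effect and GW8510 at 10 µM for full effect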
Dyrk1A ADPGlo: blocks rat Dyrk1A kinase activity. ADP-Glo luminescence, NFATc1 peptide. 0.43% of 310,000 active. inhibition, % at 12.5 µM. AID 504441;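 note: plate controls were vehicle with enzyme for no effect and no enzyme for full effect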
* marks the source's active call; other numbers are inactive results; u = inconclusive; x = no result shown. Cut-off read from the data, not from the text of the source, unless noted: active = inhibition above about 50%; inactive = the rest.

SMILES	NSD2 HMT inh	SR-BI DiI inh	SR-BI uptake up	dFosB activator	CDK5 inh	Dyrk1A ADPGlo
c1ccc(CCn2nnc(-c3ccc(N4CCOCC4)cc3)n2)cc1	2	x	x	x	x	x
CCOc1ccc(C2c3c(oc4cc(C)c(C)cc4c3=O)C(=O)N2CCCN(C)C)cc1OC (centres undefined)	x	-5	5	29*	-1	1
CN1CCN(c2cc(N3CCN(C(=O)c4ccco4)CC3)c3c4c(onc24)-c2ccccc2C3=O)CC1	x	28	-28	0	2	-6
CCOc1ccc(NC(=O)[C@@H](NC(=O)OCc2ccccc2)[C@@H](C)CC)cc1	0	-27	27	-5	-1	1
COc1ccc(-c2ccc(-c3nc4c(c(=O)[nH]c(=O)n4Cc4ccccc4)n3C)o2)c([N+](=O)[O-])c1	0	72*	-72	-10	-1	-6
C=C(NC(=O)C(=C)NC(=O)c1csc(C2=NC3c4csc(n4)C4NC(=O)c5csc(n5)C(C(C)(O)C(C)O)NC(=O)C5CSC(=N5)/C(=C/C)NC(=O)C(C(C)O)NC(=O)c5csc(n5)C3(CC2)NC(=O)C(C)NC(=O)C(=C)NC(=O)C(=C)NC(=O)C(C(C)C)NC2C=Cc3c(C(C)O)cc(nc3C2O)C(=O)OC4C)n1)C(N)=O (centres undefined)	x	-143	143*	17*	0	-2
COc1cccc(CN2CC(C(=O)NC3CCC(O)CC3)CCC2=O)c1 (centres undefined)	1	3	-3	1	1	-3
CC(=O)Nc1ccc(Nc2nc(-c3sc(C)nc3C)cs2)cc1	0	74*	-74	-8	0	24
O=[N+]([O-])c1ccc(/C=N/NC(=S)Nc2ccccc2F)o1	14	11	-11	-8	x	6
CCOc1cc2c(C#N)c(N3CCCC3)nc(N)c2c(N)n1	x	20	-20	-5	-2	-1
O=C(N/N=C/c1cc([N+](=O)[O-])ccc1O)c1cccc2cc[nH]c12	1	144*	-144	u	1	-4
COc1ccc(-c2sc3ccccc3c2/C=C/c2ccc(OC)c(OC)c2)cc1	x	82*	-82	7	-3	5
Nc1ncnc(NCc2ccc(F)cc2)c1[N+](=O)[O-]	-2	0	0	3	1	10
Cc1ccccc1Nc1c([N+](=O)[O-])ccc2c1=NC1(CCCCC1)N=2	8	83*	-83	6	1	2
O=C(COC(=O)c1cc([N+](=O)[O-])ccc1N1CCOCC1)c1ccc(OC(F)F)cc1OC(F)F	-6	76*	-76	-8	2	11
Cc1ccc(-c2nc3ncccc3o2)cc1NC(=S)NC(=O)c1ccco1	1	43	-43	-20	1	0
COCCNC(=O)C1CCCN(C(=O)c2nc(C)oc2C)CC1 (centres undefined)	-2	x	x	x	x	x
Cn1cc(Cl)c(C(=O)Nc2nc3ccc([N+](=O)[O-])cc3s2)n1	0	-25	25	3	0	13
Cc1ccnc(NC(=S)N2CCC(Nc3cccc(C(F)(F)F)c3)CC2)c1	-2	x	x	x	x	x
O=C(COC(=O)c1cccc(-n2cnnn2)c1)c1ccc(F)c(F)c1	-1	x	x	x	x	x
COc1cc(C2=NOC(C(=O)N3CCCCCC3)C2)cc(OC)c1OC (centres undefined)	2	10	-10	0	1	-4
Cc1nn(-c2ccccc2)c2c1C(c1ccc(O)c(O)c1)N1C(=N2)C(Nc2ccccc2)=Nc2ccccc21 (centres undefined)	0	17	-17	-8	2	1
Cc1ccc(O)c(Nc2nc(-c3ccccc3)nc3ccccc23)c1	-1	43	-43	-4	0	15
CCCCc1c(O)nc(SCC(=O)c2ccccc2)[nH]c1=O	-2	-71	71*	2	0	1
O=C(O)CC(C(=O)Nc1ccc(Cl)cc1Cl)C1CCCO1 (centres undefined)	0	-15	15	1	1	-4
SMILES	NSD2 HMT inh	SR-BI DiI inh	SR-BI uptake up	dFosB activator	CDK5 inh	Dyrk1A ADPGlo
COCCOC(=O)c1[nH]c2c(c1C)C(=O)CC(c1cc(OC)c(OC)c(OC)c1)C2 (centres undefined)	0	37	-37	-6	1	-1
COc1ccc(OC)c(-c2c3cc(O)c(=O)cc-3oc3cc(O)c(O)cc23)c1	x	91*	-91	46*	5	4
Cc1c(C(=O)Nc2ccccc2)sc2nc(-c3ccccc3)cn12	1	77*	-77	-13	0	0
N#C/C(=C(/O)c1ccc(C(=O)c2ccccc2)cc1)c1nc2ccccc2[nH]1	-2	-243	243*	1	1	-4
Nc1nc(Nc2cccc(Cl)c2)nc(NCc2ccco2)c1[N+](=O)[O-]	-2	39	-39	58*	0	7
NC(=O)c1cc2cc(Br)ccc2oc1=NCc1ccccc1	0	1	-1	-3	0	15
CN(C)c1ccc(/C=N/NC(=O)c2ccc(CN3CCOCC3)cc2)cc1Br	3	84*	-84	-14	-3	-2
COc1ccc(N(CC(=O)NCCSCc2ccccc2C)S(=O)(=O)c2ccccc2)cc1	-1	-6	6	-15	1	-3
CCC(C)[C@@H](CN(N=O)[C@@H](Cc1ccccc1)CN(C)N=O)N(CCc1ccccc1)N=O (some centres undefined)	x	-68	68*	-12	1	5
COc1cc(OC)cc(-c2c(C#Cc3ccsc3)c3cc(-c4cccc5[nH]ccc45)ccc3n2C)c1	x	17	-17	18*	0	4
O=C1c2ccc(-c3ccc(Cl)c(C(F)(F)F)c3)cc2S(=O)(=O)c2cccc(C(=O)N3CCN(c4ccc(Cl)cn4)CC3)c21	x	91*	-91	-3	0	3
CCOc1ccc(NC(=O)CCSc2nc3c(c(CC)c2C#N)C(=O)CC(C)(C)C3)cc1	3	0	0	-2	-1	3
CCOc1ccc(-n2cc(C(=O)N3CCCCCC3)c3cc(OC)c(OC)cc3c2=O)cc1	x	75*	-75	-13	-1	-10
COc1ccc(-c2cc(C(F)(F)F)nc(SCCC(=O)N3CCCC3)n2)cc1	3	60	-60	-11	-2	3
CN(C)S(=O)(=O)c1ccc(N2CCCC2)c(C(=O)Nc2nc3ccccc3s2)c1	0	-14	14	2	0	-4
O=[N+]([O-])c1cc(-c2nnc(Nc3ccccc3)c3ccccc23)ccc1N1CCOCC1	-4	74*	-74	-2	0	-1
O=C(N/N=C/c1cccc([N+](=O)[O-])c1)c1cccc2cc[nH]c12	-2	26	-26	10	1	-1
CC(=NNC(=O)c1ccncc1)c1ccc2ccccc2c1O	0	127*	-127	-7	-1	-1
Cc1c(N2C(=O)/C(=C/c3ccc(N(C)C)cc3)N(C)C2=S)c(=O)n(-c2ccccc2)n1C	19	7	-7	2	2	x
COc1ccc(-c2cn[nH]c2-c2ccc(O)cc2O)cc1OC	13	22	-22	-9	4	32
O=C(O)c1cc(S(=O)(=O)Nc2cccc(Oc3ccccc3)c2)ccc1Br	1	-2	2	1	0	3

Screening data from PubChem.
